From ChEMBL document CHEMBL4513216, “Probing the Open Global Health Chemical Diversity Library for Multistage-Active Starting Points for Next-Generation Antimalarials” (ACS Infect Dis, 2020)

assay: Toxicity liver stage against HepG2, at 10uM; type: cell-based; design: test concentration 10 uM, cell line HepG2-A16-CD81EGFP; details: human, HepG2-A16-CD81EGFP cells; read-out: INHIBITION
Procedure, shortened: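 Uninfected HepG2-A16-CD81EGFP cells, 3 × 10^3 per well, 1536-well, plated on prespotted compound at 10 μM final, parasite-free screening media added to match infected plates; puromycin 10 μM positive, DMSO 0.5% negative; run in parallel with 48 h PbLuc assay at 37 °C, 5% CO2; viability by CellTiter-Glo luminescence, normalized to controls.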

SMILES	cytotoxicity at 10 µM [%]
Cc1ccc(NC(=O)c2cc(S(=O)(=O)N3CCCCC3)c[nH]2)cc1F	1.26
COCCN(CCOC)Cc1c(C)nc2ccccc2c1O	2.08
CC(C)(C)C(=O)NC[C@H]1Cn2c(-c3ccccc3)cnc2CO1	-3.69
CN1CCN(C(=O)c2cc3occc3n2Cc2ccccc2F)CC1	1.14
Cc1n[nH]c2nc(-c3ccccc3O)cc(C(=O)O)c12	-1.55
COC(=O)c1ccc(C2SCC(=O)Nc3c2cnn3C2CCCC2)cc1 (centres undefined)	1.9
COc1ccc(C(=O)NCC(c2cccn2C)N2CCN(C)CC2)cc1 (centres undefined)	8.19
O=C(O)c1ncccc1N1CCCCC1	4.19
CN(C)C(=O)N1CCN(C)c2ncccc2C1	-4.14
O=C1COc2ccc(S(=O)(=O)NC3CC3)c3c2N1CCC3	-16.7
CC(C)NC(=O)[C@@H]1CN(C(=O)C2CC2)C[C@]12Cc1ccccc1C(=O)N2	1.48
CN(C)c1ncc(I)c(C2CCCN2S(C)(=O)=O)n1 (centres undefined)	3.8
Cc1ccc(CC(=O)N2CCOC(c3ncc(CN(C)C)[nH]3)C2)s1 (centres undefined)	-3.47
Cc1nn(C)cc1-c1cc(C(=O)N2CCc3ncc(Cl)cc3C2)on1	-4.96
CC(C)N1CCCC1c1cc(CCO)[nH]n1 (centres undefined)	0.895
Cc1noc(C)c1CCC(=O)N[C@@H]1CC[C@@H](Oc2cccnc2)[C@@H]1O	-2.62
Cc1ccc(S(=O)(=O)N[C@H](CO)C(C)C)cc1N(C)C	-5.53
CC(C)N(C(=O)c1ccnc(OCC(F)(F)F)c1)c1cccnc1	8.05
N#Cc1cccc(CN2CCCC2Cn2cncn2)c1 (centres undefined)	3.15
COC(=O)c1ccc(N(C(=O)c2ccncc2)C(C)C)c(C)c1	0.503
Cc1noc(CCCC(=O)NCCc2cc3ccccc3[nH]2)n1	1.38

SMILES	cytotoxicity at 10 µM [%]
CC(NCc1ccccc1CN1CCCC1=O)c1ccc(C#N)cc1 (centres undefined)	3.09
Cc1ccc(CN2CCOC(C)(c3cnn(C)c3)C2)cc1 (centres undefined)	-4.16
COC(=O)c1ccc(Cn2nc(C)cc2C)c(OC)c1	10.7
N#Cc1ccc(SCCOCCO)c(Cl)c1	2.68
CCOc1ccnc(N2CCN(CCOC)CC2)n1	4.49
COCCS(=O)(=O)NC(=O)c1nnn(-c2ccc(F)cc2)c1C1CC1	0.188
O=C(NCc1ccc(CN2CCCCC2)cc1)Nc1cccnc1	74.5
COc1cc(C)nc(N2CCN(C(=O)CCc3ccncc3)CC2)n1	-5
COc1c(C2CCCN2C(=O)c2ccco2)c(C)nn1C (centres undefined)	-1.68
CCCN(C(=O)c1cnns1)C1CCCN(Cc2ccccc2)C1 (centres undefined)	-4.35
Cc1cc(N)nc(SC2CCN(c3ccccc3)C2=O)n1 (centres undefined)	-0.572
Cc1ccc2c(c1)CCCN2C(=O)c1cncc(Br)c1	-8.79
COC(=O)c1ccc(OCCn2cnc(C#N)n2)cc1	-2.01
CN1CCN(C)C(CNc2c(C#N)cnc3ccc(Cl)cc23)C1 (centres undefined)	-4.58
Cc1nc(S(=O)(=O)CCn2cccn2)n(C2CCCCC2)c1C	-5.58
COc1cccc(CNc2nnc(C(C)(C)C)o2)c1OC	-0.508
CC(NC1(CNC(=O)Cn2cccn2)CCOCC1)c1ccccc1 (centres undefined)	-3.07
OC(CN(Cc1ccccc1)Cc1ccncc1)c1cccs1 (centres undefined)	-3.65
COc1ccc(C(=O)NS(=O)(=O)c2cncc(Br)c2)cc1OC	4.36
CC(NC(=O)CCCOc1ccccc1Cl)c1ccncc1 (centres undefined)	-13
CCC(NC1CCN(C(=O)c2ccccc2)CC1)c1cccs1 (centres undefined)	-2.62

SMILES	cytotoxicity at 10 µM [%]
CC(=O)N1CCOC(Cc2cccc(C(F)(F)F)c2)C1 (centres undefined)	-6.64
CC(C)CN1CC2(CCN(C(=O)C(O)c3ccccc3Cl)CC2)CC1=O (centres undefined)	6.89
CN(CC1(O)CCCN(Cc2cccc(F)c2F)C1=O)C1CCCCC1 (centres undefined)	-11.1
Cc1ccsc1[C@@H]1CCN(C(=O)CCC(=O)c2ccccc2)C[C@H]1O	3.52
O=c1[nH]c2cc3c(cc2cc1CN1CCCC1c1ccccn1)OCO3 (centres undefined)	-4.5
CCn1c(C)nnc1SCCn1cc(-c2ncc[nH]2)nn1	-6.99
CCOCC(=O)N1Cc2cnc(-c3ccccc3)nc2C1	-1.08
CN(CCC1CCCCO1)c1nncc(-c2ccccc2)n1 (centres undefined)	1.37
CCc1ncc(S(C)(=O)=O)c(C2CCCNC2)n1 (centres undefined)	-14.2
COCCNS(=O)(=O)c1cccc2c1CN(C(=O)c1cc(C)on1)CC2	1.63
COCCn1ccnc1C1CCN(C(=O)CSc2nnc(C)o2)CC1	-11.5
CC1CCCCN1C1CN(c2nc(C3CCCC3)nc3c2cnn3C)C1 (centres undefined)	-0.699
O=C(O)C(c1ccc2c(c1)OCCO2)N1CCC(N2CCSCC2)CC1 (centres undefined)	-1.1
O=C(c1ccccc1-c1nc[nH]n1)N1CCOC(C(F)(F)F)C1 (centres undefined)	-0.359
Cc1ccc(Cl)c(CN2CCC3(CC2)C(C(=O)O)CC(=O)N3C)c1F (centres undefined)	2.64
O=C(NCCN1CCCCCC1)c1coc(COc2ccc(F)cc2)n1	-4.07
CS(=O)(=O)NCCC(=O)Nc1cnn(-c2ccccc2Cl)c1	-0.0414
O=C(CN1CCCC1c1noc(C2CC2)n1)NCCc1ccsc1 (centres undefined)	2.82
Cc1ccc(NC2CCN(C(=O)CCc3c(C)noc3C)CC2)nn1	-11.4
Cc1nc(CN2CCC(N(C)Cc3nnc(C4CC4)n3C)C2)cs1 (centres undefined)	-10.7
Cc1nn(C)c(Cl)c1C1CCCN1C(=O)c1ccc2c(c1)COC2 (centres undefined)	-16.1

SMILES	cytotoxicity at 10 µM [%]
COc1ccccc1CNC(C)c1ccc2[nH]c(=O)[nH]c2c1 (centres undefined)	-18
CCc1nc2n(n1)CC(NCCC(=O)Nc1cc(C)on1)CC2 (centres undefined)	-10
N#Cc1ccc(OCC(O)CN2CCC(c3ccn[nH]3)CC2)cc1 (centres undefined)	-3.33
COCCOc1cccc(CNCC2CN(C)CCO2)c1 (centres undefined)	-14.8
Fc1cccc(-c2nc(CN3CCCC3Cn3cncn3)co2)c1 (centres undefined)	-5.61
O=C(NCc1cccnc1N1CCCCC1)c1cccs1	-4.43
O=C(NCc1cc[nH]n1)NCC(O)c1ccccc1F (centres undefined)	-17.1
CC(Cn1ccnc1)NC(=O)N(C)Cc1ccc2c(c1)OCO2 (centres undefined)	-16.1
COCCN1CCN(Cc2cccc(C(=O)N(C)C)c2)CC1	-6.79
O=C(CN1CCCC(Cn2cncn2)C1)NCCCc1ccccc1 (centres undefined)	-10.7
Cc1ccccc1-c1noc(CN2CCc3nn(C)c(=O)cc3C2)n1	-12.5
O=C(COc1cccc(Cl)c1)N1CCOCC1c1ncon1 (centres undefined)	-12.3
Cc1csc(N2CCCN(C(=O)CCNc3ncccn3)CC2)n1	-10.5
CC(C)(C)OC(=O)NCCNC(=O)c1ccc(-c2ccco2)[nH]c1=O	-13.1
O=C(c1ccc2c(c1)OCCCO2)N1CCCC(n2cccn2)C1 (centres undefined)	-15.6
CC(NC(=O)Nc1cccnc1N1CCCC1)c1ccncc1 (centres undefined)	-19.3
Cc1ccc(N2CCCC(NCc3ccc4c(c3)CCO4)C2)nn1 (centres undefined)	-16.1
N#CCc1ccc(OCC(=O)N2CCCC(n3cccn3)C2)cc1 (centres undefined)	-4
Cc1noc(C(C)C)c1C(=O)NCC(c1ccsc1)N(C)C (centres undefined)	-5.18
CO[C@@H]1CCN(Cc2cnn(C)c2)[C@@H]2CN(Cc3ccco3)C[C@@H]21	-12.5
CN1CCC2(CCN(Cc3nccs3)CC2)C1=O	-3.03
